Assay results taken from PMC3733499 (Thrombosis and haemostasis, 2013).

How the values were obtained:
mAb S4 = assay: Binding of mAb S4 to immobilized peptides; settings: peptide coated at 20 μM, mAb S4 26 nM, anti-mouse IgG detection
Method in brief: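 Wells coated with peptide and blocked with I-Block; mAb S4 at 26 nM incubated in the wells. Bound antibody detected with anti-mouse IgG, then biotinylated secondary antibody, streptavidin-alkaline phosphatase and phosphatase substrate. Wash solution was HBS with 0.1% porcine skin gelatin and 2 mM CaCl2. Signal from noncoated blocked wells subtracted from coated wells.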

[1] = target: prothrombinase (FXa/FVa/PL) (Homo sapiens, UniProt P00742+P12259); settings: cited from earlier work
FVa [2] = target: T1, FVa (Homo sapiens, UniProt P07225); settings: ref [19]; cited from earlier work
T1 sequence (P07225 42-676): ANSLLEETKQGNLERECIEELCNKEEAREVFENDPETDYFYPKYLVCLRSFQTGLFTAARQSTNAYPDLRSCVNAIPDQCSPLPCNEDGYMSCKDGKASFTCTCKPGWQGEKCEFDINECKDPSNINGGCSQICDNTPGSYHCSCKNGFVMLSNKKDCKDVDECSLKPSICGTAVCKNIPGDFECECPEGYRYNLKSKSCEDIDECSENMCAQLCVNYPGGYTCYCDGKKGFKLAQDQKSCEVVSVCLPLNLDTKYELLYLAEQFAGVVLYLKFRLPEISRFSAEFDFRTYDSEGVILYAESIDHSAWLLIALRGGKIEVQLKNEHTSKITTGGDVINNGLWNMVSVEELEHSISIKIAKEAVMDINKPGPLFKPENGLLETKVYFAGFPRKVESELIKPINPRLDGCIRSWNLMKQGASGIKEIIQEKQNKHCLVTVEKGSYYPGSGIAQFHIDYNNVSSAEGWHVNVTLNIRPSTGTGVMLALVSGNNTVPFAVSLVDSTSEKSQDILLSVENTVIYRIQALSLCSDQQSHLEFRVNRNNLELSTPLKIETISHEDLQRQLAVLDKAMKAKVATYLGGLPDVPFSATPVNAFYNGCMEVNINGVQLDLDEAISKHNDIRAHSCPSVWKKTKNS

FXa binding to FVa = settings: ref [19]; cited from earlier work
[3] = tested on: FXa-induced clotting of PS-depleted plasma (PSdP); assay: FXa-1-stage clotting assay without exogenous PL; assay type: cell-based, human; settings: no exogenous PL, base clotting time 98 sec
Method in brief: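 Human PS-depleted plasma mixed with HBS-BSA containing purified human PS (up to 379 nM) with or without neutralizing mAb S4, plus FXa. No exogenous phospholipid added. Incubated 3 min at 37°C, recalcified with CaCl2 (33 mM stock), and clotting time measured on a coagulometer. FXa standard curves without PS (up to 19 pM as 100%) converted clotting times to % FXa activity.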

[4] = tested on: platelet and fibrin deposition; settings: PS infused without APC; ref [15]; cited from earlier work
Factor Va [5] = target: T2, Factor Va (human, UniProt P12259 29-737; P12259 1574-2224); assay: ELISA
T2 sequence (looked up) 1: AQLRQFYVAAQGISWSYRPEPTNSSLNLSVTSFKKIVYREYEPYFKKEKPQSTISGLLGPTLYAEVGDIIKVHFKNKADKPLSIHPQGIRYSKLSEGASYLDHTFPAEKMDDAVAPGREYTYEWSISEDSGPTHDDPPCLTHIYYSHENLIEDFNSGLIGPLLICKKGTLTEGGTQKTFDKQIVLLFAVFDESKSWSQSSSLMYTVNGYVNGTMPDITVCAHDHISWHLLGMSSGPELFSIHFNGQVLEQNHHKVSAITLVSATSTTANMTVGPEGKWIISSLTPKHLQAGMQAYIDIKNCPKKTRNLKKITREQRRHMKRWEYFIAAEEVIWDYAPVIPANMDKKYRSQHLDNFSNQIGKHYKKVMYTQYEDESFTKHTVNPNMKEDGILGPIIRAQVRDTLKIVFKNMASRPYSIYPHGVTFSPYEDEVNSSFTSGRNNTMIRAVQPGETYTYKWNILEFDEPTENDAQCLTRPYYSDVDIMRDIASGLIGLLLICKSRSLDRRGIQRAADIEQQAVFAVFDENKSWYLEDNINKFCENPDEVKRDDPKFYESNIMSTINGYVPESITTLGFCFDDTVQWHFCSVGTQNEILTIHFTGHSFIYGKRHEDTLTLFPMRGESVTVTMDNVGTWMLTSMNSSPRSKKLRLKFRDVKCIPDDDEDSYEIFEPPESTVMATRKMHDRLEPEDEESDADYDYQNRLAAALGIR
T2 sequence (looked up) 2: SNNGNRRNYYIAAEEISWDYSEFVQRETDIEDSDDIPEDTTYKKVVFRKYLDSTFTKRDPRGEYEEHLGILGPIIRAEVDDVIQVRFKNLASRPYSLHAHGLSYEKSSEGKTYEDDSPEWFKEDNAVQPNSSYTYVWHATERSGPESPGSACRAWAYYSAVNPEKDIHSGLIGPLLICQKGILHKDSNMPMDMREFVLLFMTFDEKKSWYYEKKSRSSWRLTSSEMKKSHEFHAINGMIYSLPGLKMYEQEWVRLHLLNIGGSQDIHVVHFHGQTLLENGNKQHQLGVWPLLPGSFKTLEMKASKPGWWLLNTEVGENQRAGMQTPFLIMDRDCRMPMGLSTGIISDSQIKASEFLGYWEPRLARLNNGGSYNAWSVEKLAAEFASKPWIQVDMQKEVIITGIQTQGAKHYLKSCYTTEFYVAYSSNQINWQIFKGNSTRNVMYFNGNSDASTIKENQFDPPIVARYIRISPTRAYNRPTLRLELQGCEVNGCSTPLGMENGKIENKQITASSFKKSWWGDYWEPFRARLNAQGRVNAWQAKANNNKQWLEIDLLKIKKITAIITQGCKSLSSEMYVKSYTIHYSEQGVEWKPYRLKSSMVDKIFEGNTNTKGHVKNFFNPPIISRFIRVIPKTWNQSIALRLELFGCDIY

[6] = Thr37 to Met mutation; ref [28]; cited from earlier work
[7] = tested on: activated protein C (APC); settings: Thr37 to Met mutation; ref [28]; cited from earlier work
FXa = settings: recombinant; ref [39]; cited from earlier work
FVa [8] = settings: recombinant; ref [39]; cited from earlier work
APC = settings: recombinant; ref [39]; cited from earlier work
Factor Va [9] = target: T2, Factor Va; assay: ELISA; remark: listed apart in the source
Factor Va [10] = target: T2, Factor Va; assay: ELISA; remark: listed apart in the source

Chain of prothrombinase (FXa/FVa/PL) (P00742 41-179 partner limits assumed, one chain of several): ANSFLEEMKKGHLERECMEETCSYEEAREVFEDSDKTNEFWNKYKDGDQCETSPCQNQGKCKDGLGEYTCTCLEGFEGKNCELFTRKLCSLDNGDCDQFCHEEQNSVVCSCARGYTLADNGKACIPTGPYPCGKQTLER
Chain of prothrombinase (FXa/FVa/PL) (P00742 235-488 partner limits assumed, one chain of several): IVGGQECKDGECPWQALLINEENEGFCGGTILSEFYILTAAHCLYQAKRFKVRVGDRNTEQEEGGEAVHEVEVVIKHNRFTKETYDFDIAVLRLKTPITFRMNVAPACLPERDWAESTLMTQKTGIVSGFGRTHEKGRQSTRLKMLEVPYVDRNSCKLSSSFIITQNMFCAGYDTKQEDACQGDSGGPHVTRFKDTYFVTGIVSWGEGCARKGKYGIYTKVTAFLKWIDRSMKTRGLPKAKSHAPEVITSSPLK

In the case of “54–67: peptide representing PS residues 54–67 (TSR) (GLFTAARQSTNAYP; UniProt P07225 95-108, looked up, fragment)”, the “Binding of mAb S4 to immobilized peptide” value (mAb S4) is reported as “detected”.

For “621–635 peptide: peptide representing PS residues 621–635 near the C-terminus (RAHSCPSVWKKTKNS; UniProt P07225 662-676, looked up, fragment)”, the “Inhibition of prothrombinase activity” value ([1]; only in the presence of FVa, ref [19]) is given as “inhibited prothrombinase activity only in the presence of FVa”, the “Inhibition of PS binding to FVa” value (FVa [2]) is given as “inhibited PS binding to FVa” and the “Competition with FXa for a binding site on FVa” value (FXa binding to FVa) is given as “appeared to compete with FXa for a binding site on FVa”.

In the case of “PS: immunoaffinity-purified free plasma protein S retaining Zn^2+”, the “Maximal prolongation of clotting time by PS” value [3] is listed as 95 s, the “Vmax alteration by PS” value ([1]; at 60% inhibition, ref [9]) is listed as 2.2 fold and the “Km alteration by PS” value ([1]; ref [9]) is listed as 2 fold. The “Inhibition of platelet and fibrin deposition” value [4] was “inhibited platelet and fibrin deposition”.

B1: Protein S (natural protein, human, UniProt P07225 42-676, looked up)
chain: ANSLLEETKQGNLERECIEELCNKEEAREVFENDPETDYFYPKYLVCLRSFQTGLFTAARQSTNAYPDLRSCVNAIPDQCSPLPCNEDGYMSCKDGKASFTCTCKPGWQGEKCEFDINECKDPSNINGGCSQICDNTPGSYHCSCKNGFVMLSNKKDCKDVDECSLKPSICGTAVCKNIPGDFECECPEGYRYNLKSKSCEDIDECSENMCAQLCVNYPGGYTCYCDGKKGFKLAQDQKSCEVVSVCLPLNLDTKYELLYLAEQFAGVVLYLKFRLPEISRFSAEFDFRTYDSEGVILYAESIDHSAWLLIALRGGKIEVQLKNEHTSKITTGGDVINNGLWNMVSVEELEHSISIKIAKEAVMDINKPGPLFKPENGLLETKVYFAGFPRKVESELIKPINPRLDGCIRSWNLMKQGASGIKEIIQEKQNKHCLVTVEKGSYYPGSGIAQFHIDYNNVSSAEGWHVNVTLNIRPSTGTGVMLALVSGNNTVPFAVSLVDSTSEKSQDILLSVENTVIYRIQALSLCSDQQSHLEFRVNRNNLELSTPLKIETISHEDLQRQLAVLDKAMKAKVATYLGGLPDVPFSATPVNAFYNGCMEVNINGVQLDLDEAISKHNDIRAHSCPSVWKKTKNS
B1: binds (Factor Va [5]).

B2: T37M PS: recombinant PS with mutation of Thr37 to Met (protein, UniProt P07225 42-676, looked up, variant T37M)
Vitamin K-dependent protein S: ANSLLEETKQGNLERECIEELCNKEEAREVFENDPEMDYFYPKYLVCLRSFQTGLFTAARQSTNAYPDLRSCVNAIPDQCSPLPCNEDGYMSCKDGKASFTCTCKPGWQGEKCEFDINECKDPSNINGGCSQICDNTPGSYHCSCKNGFVMLSNKKDCKDVDECSLKPSICGTAVCKNIPGDFECECPEGYRYNLKSKSCEDIDECSENMCAQLCVNYPGGYTCYCDGKKGFKLAQDQKSCEVVSVCLPLNLDTKYELLYLAEQFAGVVLYLKFRLPEISRFSAEFDFRTYDSEGVILYAESIDHSAWLLIALRGGKIEVQLKNEHTSKITTGGDVINNGLWNMVSVEELEHSISIKIAKEAVMDINKPGPLFKPENGLLETKVYFAGFPRKVESELIKPINPRLDGCIRSWNLMKQGASGIKEIIQEKQNKHCLVTVEKGSYYPGSGIAQFHIDYNNVSSAEGWHVNVTLNIRPSTGTGVMLALVSGNNTVPFAVSLVDSTSEKSQDILLSVENTVIYRIQALSLCSDQQSHLEFRVNRNNLELSTPLKIETISHEDLQRQLAVLDKAMKAKVATYLGGLPDVPFSATPVNAFYNGCMEVNINGVQLDLDEAISKHNDIRAHSCPSVWKKTKNS
For B2, the Affinity for phospholipids [6] is given as “diminished affinity for phospholipids” and the “Decrease in APC cofactor activity” value [7] is given as 3.6 fold.

B3: K155E PS: recombinant K155E PS, prevalent Japanese mutation (protein, UniProt P07225 42-676, looked up, variant K155E)
Vitamin K-dependent protein S: ANSLLEETKQGNLERECIEELCNKEEAREVFENDPETDYFYPKYLVCLRSFQTGLFTAARQSTNAYPDLRSCVNAIPDQCSPLPCNEDGYMSCKDGKASFTCTCKPGWQGEKCEFDINECKDPSNINGGCSQICDNTPGSYHCSCKNGFVMLSNEKDCKDVDECSLKPSICGTAVCKNIPGDFECECPEGYRYNLKSKSCEDIDECSENMCAQLCVNYPGGYTCYCDGKKGFKLAQDQKSCEVVSVCLPLNLDTKYELLYLAEQFAGVVLYLKFRLPEISRFSAEFDFRTYDSEGVILYAESIDHSAWLLIALRGGKIEVQLKNEHTSKITTGGDVINNGLWNMVSVEELEHSISIKIAKEAVMDINKPGPLFKPENGLLETKVYFAGFPRKVESELIKPINPRLDGCIRSWNLMKQGASGIKEIIQEKQNKHCLVTVEKGSYYPGSGIAQFHIDYNNVSSAEGWHVNVTLNIRPSTGTGVMLALVSGNNTVPFAVSLVDSTSEKSQDILLSVENTVIYRIQALSLCSDQQSHLEFRVNRNNLELSTPLKIETISHEDLQRQLAVLDKAMKAKVATYLGGLPDVPFSATPVNAFYNGCMEVNINGVQLDLDEAISKHNDIRAHSCPSVWKKTKNS
In the case of B3, the “Binding to FXa” value (FXa) is listed as “defective binding to FXa and to APC”, the “Binding to FVa” value (FVa [8]) is listed as “normal binding to FVa” and the “Binding to APC” value (APC) is listed as “defective binding to FXa and to APC”.

TDYFYPKYLVCLRS [Peptide PSP37 (protein S residues 37-50)] gave a Kd (Factor Va [9]) of 14 nM and an IC50 (Factor Va [10]) of 15 µM.
